Test results taken from ChEMBL document CHEMBL4152323, “N-(1,3,4-oxadiazol-2-yl)benzamide analogs, bacteriostatic agents against methicillin- and vancomycin-resistant bacteria” (Eur J Med Chem, 2018).
Values after ≈ are worked out from the molar mass of the structure shown. Active and inactive are the calls of the source. No cut-off for these calls is given here.

Tests used:
Staphylococcus aureus [1] = assay: Antibacterial activity against Staphylococcus aureus assessed as growth inhibition at 16 ug/ml after 24 hrs; type: functional, organism-based
How it was run: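 S. aureus grown in Mueller Hinton Broth to early exponential phase, then exposed to compound (16 μg/mL; DMSO stocks 10 mg/mL) or DMSO in duplicate, 37 °C for 24 h. OD600 read; percent normalized OD600 = (X − media blank)/(DMSO control − media blank) × 100.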

Staphylococcus aureus [2] = assay: Bacteriostatic activity against Staphylococcus aureus ATCC 25923 after 20 hrs by broth microdilution method; type: functional; conditions: ATCC 25923, 20 h
How it was run: (§1)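 Broth microdilution MIC over 128 to 1 μg/mL, run alongside methicillin, linezolid and vancomycin. MIC taken as the lowest concentration with no visible growth.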

Staphylococcus aureus [3] = assay: Bacteriostatic activity against methicillin-resistant Staphylococcus aureus ATCC 33592 after 20 hrs by broth microdilution method; type: functional; conditions: ATCC 33592, 20 h; how it was run: as §1
Enterococcus faecalis [4] = assay: Bacteriostatic activity against Enterococcus faecalis ATCC 29212 after 20 hrs by broth microdilution method; type: functional; conditions: ATCC 29212, 20 h; how it was run: as §1
Enterococcus faecalis [5] = assay: Bacteriostatic activity against vancomycin-resistant Enterococcus faecalis ATCC 51575 after 20 hrs by broth microdilution method; type: functional; conditions: ATCC 51575, 20 h; how it was run: as §1
Listeria monocytogenes = assay: Bacteriostatic activity against Listeria monocytogenes ATCC 19115 after 20 hrs by broth microdilution method; type: functional; conditions: ATCC 19115, 20 h
How it was run: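 MIC by broth microdilution across 128 to 1 μg/mL in 96-well plates, 37 °C for at least 20 h. MIC is the lowest concentration with no visible growth.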

Row | SMILES | growth inhibition (GI) (Staphylococcus aureus [1]) | MIC (Staphylococcus aureus [2]) | MIC (Staphylococcus aureus [3]) | MIC (Enterococcus faecalis [4]) | MIC (Enterococcus faecalis [5]) | MIC (Listeria monocytogenes)
1 | CC1CCCCN1S(=O)(=O)c1ccc(C(=O)Nc2nnc(-c3cccs3)o2)cc1 (centres undefined) | Active | 8 µg/mL (≈ 18.5 µM) | 8 µg/mL (≈ 18.5 µM) | 16 µg/mL (≈ 37 µM) | 16 µg/mL (≈ 37 µM) | 16 µg/mL (≈ 37 µM)
2 | CN(C)S(=O)(=O)c1ccc(C(=O)Nc2nnc(-c3ccc(F)cc3)o2)cc1 | Active | 16 µg/mL (≈ 41 µM) | 16 µg/mL (≈ 41 µM) | 32 µg/mL (≈ 82 µM) | 32 µg/mL (≈ 82 µM) | 32 µg/mL (≈ 82 µM)
3 | C#CCNS(=O)(=O)c1ccc(C(=O)Nc2nnc(-c3ccc(Cl)cc3)o2)cc1 | Active | 64 µg/mL (≈ 154 µM) | 32 µg/mL (≈ 76.8 µM) | 64 µg/mL (≈ 154 µM) | 64 µg/mL (≈ 154 µM) | 64 µg/mL (≈ 154 µM)
4 | O=C(Nc1nnc(-c2ccc(Cl)cc2)o1)c1ccc(S(=O)(=O)N2CCCC2)cc1 | Active | 16 µg/mL (≈ 37 µM) | 8 µg/mL (≈ 18.5 µM) | 16 µg/mL (≈ 37 µM) | 16 µg/mL (≈ 37 µM) | 16 µg/mL (≈ 37 µM)
5 | COc1cccc(-c2nnc(NC(=O)c3ccc(S(=O)(=O)N(C)CC4CCCO4)cc3)o2)c1 (centres undefined) | Active | 32 µg/mL (≈ 67.7 µM) | 32 µg/mL (≈ 67.7 µM) | 32 µg/mL (≈ 67.7 µM) | 32 µg/mL (≈ 67.7 µM) | 32 µg/mL (≈ 67.7 µM)
6 | CN(C)S(=O)(=O)c1ccc(C(=O)Nc2nnc(-c3ccc(Cl)cc3)o2)cc1 | Active | 64 µg/mL (≈ 157 µM) | 32 µg/mL (≈ 78.7 µM) | 64 µg/mL (≈ 157 µM) | 64 µg/mL (≈ 157 µM) | 64 µg/mL (≈ 157 µM)
7 | O=C(Nc1nnc(-c2cccs2)o1)c1ccc(S(=O)(=O)N2CCCCC2)cc1 | Active | 32 µg/mL (≈ 76.5 µM) | 32 µg/mL (≈ 76.5 µM) | 16 µg/mL (≈ 38.2 µM) | 64 µg/mL (≈ 153 µM) | 32 µg/mL (≈ 76.5 µM)
8 | O=C(Nc1nnc(-c2ccc(Cl)cc2)o1)c1ccc(S(=O)(=O)NC2CC2)cc1 | Active | 16 µg/mL (≈ 38.2 µM) | 16 µg/mL (≈ 38.2 µM) | 32 µg/mL (≈ 76.4 µM) | 16 µg/mL (≈ 38.2 µM) | 16 µg/mL (≈ 38.2 µM)
9 | CCN(CC)S(=O)(=O)c1ccc(C(=O)Nc2nnc(-c3ccc(Cl)cc3)o2)cc1 | Active | 16 µg/mL (≈ 36.8 µM) | 16 µg/mL (≈ 36.8 µM) | 32 µg/mL (≈ 73.6 µM) | 16 µg/mL (≈ 36.8 µM) | 16 µg/mL (≈ 36.8 µM)
10 | CCOC(=O)c1nnc(NC(=O)c2ccc(S(=O)(=O)N3C[C@H](C)C[C@H](C)C3)cc2)o1 | inactive |  |  |  |  | 
11 | CN(CC1CCCO1)S(=O)(=O)c1ccc(C(=O)Nc2nnc(-c3ccccc3)o2)cc1 (centres undefined) | Active |  |  |  |  | 
12 | C[C@@H]1CN(S(=O)(=O)c2ccc(C(=O)Nc3nnc(-c4cccs4)o3)cc2)C[C@H](C)O1 | inactive |  |  |  |  | 
13 | C[C@@H]1C[C@H](C)CN(S(=O)(=O)c2ccc(-c3nnc(-c4cccs4)o3)cc2)C1 | inactive |  |  |  |  | 
14 | C[C@@H]1C[C@H](C)CN(S(=O)(=O)c2ccc(C(=O)Nc3nnc(-c4cccs4)[nH]3)cc2)C1 | inactive |  |  |  |  | 
